Laboratory results from BindingDB's records for doi:10.1021/acsmedchemlett.6b00438 (Rhône-Poulenc Rorer, 2017).
pIC50: −log10 of the molar value.

Key:
[1] = target: Phosphatidylinositol 3-kinase regulatory subunit alpha/4,5-bisphosphate 3-kinase catalytic subunit delta isoform (Homo sapiens, UniProt P27986+O00329); assay: Inhibition of full length recombinant human N-terminal His6-tagged PI3K p110delta/human p85alpha expressed in baculovirus infected sf21 cells using PIP2 as substrate preincubated for 30 mins followed by substrate addition by HTRF assay
[2] = target: T1, Phosphatidylinositol 4,5-bisphosphate 3-kinase catalytic subunit delta isoform (Homo sapiens, UniProt O00329); assay: Inhibition of PI3Kdelta in human THP1 cells assessed as reduction in MCSF-stimulated akt phosphorylation at Thr308 preincubated for 30 mins followed by MCSF stimulation for 3 mins by ELISA
T1 sequence (O00329 whole entry): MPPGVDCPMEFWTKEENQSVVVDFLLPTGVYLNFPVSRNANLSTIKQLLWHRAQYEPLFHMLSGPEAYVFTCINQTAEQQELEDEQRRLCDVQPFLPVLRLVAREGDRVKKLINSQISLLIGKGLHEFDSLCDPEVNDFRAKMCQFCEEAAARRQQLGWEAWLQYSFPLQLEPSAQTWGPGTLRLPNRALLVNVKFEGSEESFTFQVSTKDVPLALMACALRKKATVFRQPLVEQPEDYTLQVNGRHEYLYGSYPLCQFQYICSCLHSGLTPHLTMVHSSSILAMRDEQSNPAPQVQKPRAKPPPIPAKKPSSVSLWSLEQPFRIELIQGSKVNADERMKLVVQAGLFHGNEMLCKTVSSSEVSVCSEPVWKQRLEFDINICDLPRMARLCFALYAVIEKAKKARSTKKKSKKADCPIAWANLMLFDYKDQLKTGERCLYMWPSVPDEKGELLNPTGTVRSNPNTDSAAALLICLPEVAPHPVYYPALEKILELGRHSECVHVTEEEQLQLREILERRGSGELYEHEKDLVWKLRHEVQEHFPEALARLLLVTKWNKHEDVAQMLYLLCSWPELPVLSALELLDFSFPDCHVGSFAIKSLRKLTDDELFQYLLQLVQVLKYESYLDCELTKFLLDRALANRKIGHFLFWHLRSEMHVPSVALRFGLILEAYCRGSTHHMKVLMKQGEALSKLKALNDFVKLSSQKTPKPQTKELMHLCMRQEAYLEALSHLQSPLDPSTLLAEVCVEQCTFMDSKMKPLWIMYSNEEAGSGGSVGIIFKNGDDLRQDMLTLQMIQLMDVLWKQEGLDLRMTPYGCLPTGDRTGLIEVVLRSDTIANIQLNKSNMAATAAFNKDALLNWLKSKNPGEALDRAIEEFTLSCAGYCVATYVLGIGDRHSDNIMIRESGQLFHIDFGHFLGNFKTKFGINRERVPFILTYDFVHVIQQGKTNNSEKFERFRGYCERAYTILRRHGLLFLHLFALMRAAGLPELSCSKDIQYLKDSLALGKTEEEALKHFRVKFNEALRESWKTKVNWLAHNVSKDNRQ
Summary of the method: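 THP-1 cells exposed to compound for 30 min, then stimulated with MCSF at EC80 for 3 min; lysates assayed by ELISA for pAkt (Thr308).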

Chain of Phosphatidylinositol 3-kinase regulatory subunit alpha/4,5-bisphosphate 3-kinase catalytic subunit delta isoform (P27986 whole entry, one chain of several, canonical isoform): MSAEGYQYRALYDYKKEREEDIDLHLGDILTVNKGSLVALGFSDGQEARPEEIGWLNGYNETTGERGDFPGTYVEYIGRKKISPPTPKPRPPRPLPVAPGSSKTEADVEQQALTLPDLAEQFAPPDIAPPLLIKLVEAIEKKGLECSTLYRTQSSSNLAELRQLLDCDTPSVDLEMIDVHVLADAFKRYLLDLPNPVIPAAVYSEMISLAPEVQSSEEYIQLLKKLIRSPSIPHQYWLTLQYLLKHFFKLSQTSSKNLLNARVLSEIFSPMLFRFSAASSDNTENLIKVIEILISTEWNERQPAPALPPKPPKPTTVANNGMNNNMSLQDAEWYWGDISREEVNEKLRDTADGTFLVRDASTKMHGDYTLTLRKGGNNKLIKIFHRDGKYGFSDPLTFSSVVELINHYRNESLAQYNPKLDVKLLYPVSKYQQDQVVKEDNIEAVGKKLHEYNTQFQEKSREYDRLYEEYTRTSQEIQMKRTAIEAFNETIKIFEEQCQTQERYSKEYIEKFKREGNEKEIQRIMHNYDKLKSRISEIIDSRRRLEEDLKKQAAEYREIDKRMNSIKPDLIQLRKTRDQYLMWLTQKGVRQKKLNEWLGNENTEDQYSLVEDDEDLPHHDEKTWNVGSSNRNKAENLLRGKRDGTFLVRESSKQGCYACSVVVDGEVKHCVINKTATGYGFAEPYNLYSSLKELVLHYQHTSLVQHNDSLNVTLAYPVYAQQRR

pIC50 [1]: 7.77
pIC50 [2]: 7.29
SMILES: N#Cc1c(N)ncnc1NC(CC(F)(F)F)c1nn2cccc2c(=O)n1-c1ccccc1 (configuration not stated)
